An excerpt weighted towards active compounds, which were near 3.8% of everything screened.
Kir21 block – Kir2.1 (mouse) channel inhibition. actives 0.85% (n = 310,000). HEK293-Kir2.1, FluxOR thallium flux fluorescence; hits give low values. P35561. B-score at 10 µM. AID 1672;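 active = fluorescence ratio B-score at or below minus 3 SD of library scores, with starting-brightness B-score within 2 SD, cut at about -4.2 in these data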;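 also: channel flux triggered by added potassium and thallium sulfate stimulus; B-score of peak minus minimum fluorescence over baseline after thallium stimulus; more negative B-score means stronger Kir2.1 block with less thallium influx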
hERG protect – shields human hERG channel from block by proarrhythmic agents. Q12809. CHO-hERG, FluxOR thallium flux, dofetilide IC70 present. activation (rescue from dofetilide block), less the hit threshold, % at 10 µM. actives 0.51% (n = 310,000). AID 1511;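 active = activation above the mean of controls blocked by dofetilide plus 5 SD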;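 also: thallium influx through hERG after potassium depolarization seen as dye fluorescence rise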
KCNK3 inh – human KCNK3 channel inhibition, primary screen | O14649 | CHO-KCNK3 thallium flux, FluxOR fluorescence; hits give low values | B-score at 10 µM | actives 0.84% (n = 340,000) | AID 602410;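 active = B-score under library mean minus 4 SD, starting fluorescence ratio at most library mean plus 5 SD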;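 also: more negative B-score means stronger inhibition of thallium flux through KCNK3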
KCNQ1 pot – potentiators or activators of human KCNQ1 potassium channel; P51787; CHO-K1 KCNQ1, thallium flux FluxOR fluorescence; hits give high values; B-score at 10 µM; actives 0.35% (n = 310,000); AID 2648;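 active = fluorescence ratio B-score, a plate-corrected score, at least three library SD, with initial intensity B-score within 5 SD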
Target sequence (P51787 whole entry, looked up): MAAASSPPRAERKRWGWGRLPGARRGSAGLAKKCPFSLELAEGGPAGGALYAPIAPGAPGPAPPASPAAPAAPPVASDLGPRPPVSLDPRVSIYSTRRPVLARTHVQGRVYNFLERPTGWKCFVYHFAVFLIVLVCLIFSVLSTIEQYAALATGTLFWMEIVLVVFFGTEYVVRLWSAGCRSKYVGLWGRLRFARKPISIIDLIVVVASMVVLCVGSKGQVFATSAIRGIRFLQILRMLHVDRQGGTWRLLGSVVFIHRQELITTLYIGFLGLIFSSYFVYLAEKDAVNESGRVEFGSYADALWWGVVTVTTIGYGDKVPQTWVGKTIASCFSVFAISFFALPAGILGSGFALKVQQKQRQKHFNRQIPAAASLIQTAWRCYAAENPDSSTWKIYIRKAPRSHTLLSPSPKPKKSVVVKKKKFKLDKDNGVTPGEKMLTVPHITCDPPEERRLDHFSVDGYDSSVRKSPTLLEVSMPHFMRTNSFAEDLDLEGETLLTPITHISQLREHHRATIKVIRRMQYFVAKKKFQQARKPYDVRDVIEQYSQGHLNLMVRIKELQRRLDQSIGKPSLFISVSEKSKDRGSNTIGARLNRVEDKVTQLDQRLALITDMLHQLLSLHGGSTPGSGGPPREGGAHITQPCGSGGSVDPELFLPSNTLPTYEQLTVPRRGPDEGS
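Medium – assay buffer, equal DMSO in all wells · Material – CHO-K1 cell line with stable KCNQ1 potassium channel expression · Signal – kinetic FluxOR thallium fluorescence, 10-s 1-Hz baseline, 110-s post-stimulus read · Compound – single concentration per compound, DMSO matched to controls · Schedule – 37 °C overnight plating, 90-min dark dye load, 20-min compound pretreatment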
KCNK9 block – inhibitors of human KCNK9 two-pore domain potassium channel. HEK293 KCNK9, FluxOR thallium flux fluorescence; hits give low values. B-score at 10 µM. actives 1.2% (n = 310,000);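 active = ratio B-score over 3 SD below the library mean, with starting fluorescence within 5 SD of its mean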;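 also: negative B-score means less thallium flux so channel inhibition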
KCNQ1 block – human KCNQ1 channel inhibition. P51787. CHO-K1 KCNQ1, FluxOR thallium flux fluorescence; hits give high values. B-score at 10 µM. actives 1.3% (n = 310,000). AID 2642;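 active = compounds whose thallium flux B-score, printed positive for inhibition, exceeds three library SD while starting fluorescence stays within three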;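 also: channel opened by potassium depolarization with thallium stimulus after 20 min compound exposure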
* = called active by the depositor; i = inactive; nt = no result given.

SMILES	Kir21 block	hERG protect	KCNK3 inh	KCNQ1 pot	KCNK9 block	KCNQ1 block
Cc1noc(C)c1COC(=O)c1ccccc1NC(=O)Cc1ccccc1	-1.5	-8	i	i	i	i
Cc1ccc(C(C)C)c(OCC(=O)Nc2ccccc2N2CCN(C)CC2)c1	-5.1*	-10	i	i	i	i
N#C/C(=C\c1cccc(Br)c1)C(=O)N1CCCCC1	-6.9*	-13	i	i	i	i
O=C(COc1ccc(Cl)cc1Br)Nc1ccccc1N1CCCC1	1.5	-12	i	i	i	i
CCOC(=O)C1CCCN(CC(=O)N(C)c2c(N)n(Cc3ccccc3)c(=O)[nH]c2=O)C1 (configuration not stated)	nt	nt	i	nt	nt	nt
COc1cc(/C=C/C(=O)OCC(=O)Nc2cc(S(=O)(=O)N3CCCC3)ccc2Cl)cc(OC)c1OC	nt	nt	i	nt	nt	nt
CCOc1cc(C)c(-c2onc(C(F)(F)F)c2-c2csc(C)n2)c(O)c1	-0.57	-18	i	i	i	8*
COc1ccc(-c2nc3ccccc3[nH]2)cc1	-0.7	-4	i	i	i	i
O=C(Cc1ccccc1)Nc1ccccc1N1CCCC1	-3.8	-6	i	i	i	i
CCCn1nc(C(=O)NNC(=O)c2ccc(C)c(C)c2)c2ccccc2c1=O	nt	nt	i	nt	nt	nt
Cc1cc(C(=O)c2ccccc2)c(NC(=O)CN2CCOCC2)s1	1.7	-9	i	i	i	i
CN(C)CC(CCC(CN(C)C)C(O)(c1ccccc1)c1ccccc1)C(O)(c1ccccc1)c1ccccc1 (configuration not stated)	-5.6*	-7	nt	i	i	i
Cc1ccc(S(=O)(=O)NC(C(=O)Oc2ccc3ccc(=O)oc3c2)c2ccccc2)cc1 (configuration not stated)	0.16	-14	i	i	i	i
COC(=O)c1[nH]c2cc(C)ccc2c1NC(=O)CN1CCN(C(=O)c2ccco2)CC1	1.4	-2	i	i	i	i
OCCCNCc1ccc(N(c2ccccc2)c2ccccc2)cc1	-12*	-9	i	i	i	i
O=C(CSc1nc2ccccc2nc1N1CCCCC1)N1CCN(c2ccccc2)CC1	-2.2	-15	i	i	i	6*
CCCn1nc(C(=O)NCc2ccc3c(c2)OCO3)c2ccccc2c1=O	1.4	-14	-8.9*	i	i	i
Cc1ccc(N2CCN(C(=O)c3nn(C)c4c3CS(=O)(=O)c3ccccc3-4)CC2)c(C)c1	0.99	-10	i	i	i	i
NNc1nc2c(F)cccc2s1	-0.13	-9	i	i	i	i
c1ccc(CSc2nnc(-c3cccs3)n2Cc2ccco2)cc1	-7.7*	-28	i	i	i	i
Cc1cc(C)cc(C(=O)Nc2ccc(NC(=O)Cc3ccccc3)cc2)c1	0.04	6.2*	i	i	i	i
S=C(NC1CC1)N1CCN(C(=S)NC2CC2)CC1	1.7	-3	i	i	i	i
O=C(CNS(=O)(=O)c1c(Cl)cccc1Cl)N1CCCCCC1	-4.6*	-2	i	i	i	i
O=C(CN1CCC(C(O)(c2ccccc2)c2ccccc2)CC1)Nc1ccccc1	-4.8*	-11	i	i	i	i
CCOC(=O)C1CCN(Cc2ccc(OC)c(C)c2OC)CC1	0.23	-5	i	i	i	i
SMILES	Kir21 block	hERG protect	KCNK3 inh	KCNQ1 pot	KCNK9 block	KCNQ1 block
CC(C)c1ccc(N=C2N=C(N)c3ccccc32)cc1	-4.5*	-10	i	i	i	i
Cc1ccc2nc(Cl)c3cc(C(=O)N(CCN(C)C)Cc4ccco4)sc3c2c1	-4.5*	-16	i	i	i	i
COc1ccccc1CN1CCCC(CN(CCN(C)C)C(=O)c2ccc(C)cc2)C1 (configuration not stated)	-0.54	-14	i	i	i	i
COc1cc2c(cc1OC)CN(C(=S)Nc1ccc(Cl)cc1)CC2	0.45	-4	i	i	i	i
O=c1[nH]cc(NCCNc2ncc(C(F)(F)F)cc2Cl)c(=O)[nH]1	-0.09	-5	i	i	i	i
CCc1cc(=O)[nH]c(SCc2ccc(C)cc2)n1	-0.89	4.9*	i	i	i	i
CCn1c(=O)n(CCOC)c(=O)c2c3c(sc21)CCCC3	-1.1	-13	i	i	i	i

High-throughput results deposited in PubChem BioAssay by Johns Hopkins Ion Channel Center.
